Bioassay records from PubChem BioAssay.
CHRM1 agonist = human M1 muscarinic receptor agonists, primary screen, Fluo-8 calcium fluorescence, CHO-K1 cells, HTS; Muscarinic acetylcholine receptor M1 (Homo sapiens), P11229; CHO-K1 hM1, agonist mode; 0% DMSO, 100% acetylcholine EC100; activation, % at 3 µM; 0.33% of 360,000 active; AID 588814, 2011;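 active = activation above the run's mean compound activation plus 3 SD, cut at about 16% in these data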;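 also: peak over basal fluorescence ratio within a 140 s kinetic read after compound addition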
CHRM1 PAM = human M1 muscarinic receptor positive allosteric modulators, primary screen, CHO-K1 cells, Fluo-8 calcium fluorescence, 1536-well; CHO-K1 hM1, ACh EC20; 0% = ACh EC20, 100% = maximal ACh; activation, % at 3 µM; 0.088% of 360,000 active; in the data active = activation above about 19%, passing the limit was not always enough
M5 PAM = human M5 muscarinic receptor positive allosteric modulators, primary screen, CHO-K1 cells, Fluo-8 calcium fluorescence; Muscarinic acetylcholine receptor M5 (Homo sapiens), P08912; AID 624038, 2012; 0.3% of 360,000 active; CHO-K1 hM5, ACh EC20 PAM; 0% = ACh EC20, 100% = ACh EC100; activation, % at 3 µM;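 active = activation above the run cutoff, the mean activation of all test compounds plus 3 SD, cut at about 18% in these data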
Target sequence (P08912 whole entry, looked up): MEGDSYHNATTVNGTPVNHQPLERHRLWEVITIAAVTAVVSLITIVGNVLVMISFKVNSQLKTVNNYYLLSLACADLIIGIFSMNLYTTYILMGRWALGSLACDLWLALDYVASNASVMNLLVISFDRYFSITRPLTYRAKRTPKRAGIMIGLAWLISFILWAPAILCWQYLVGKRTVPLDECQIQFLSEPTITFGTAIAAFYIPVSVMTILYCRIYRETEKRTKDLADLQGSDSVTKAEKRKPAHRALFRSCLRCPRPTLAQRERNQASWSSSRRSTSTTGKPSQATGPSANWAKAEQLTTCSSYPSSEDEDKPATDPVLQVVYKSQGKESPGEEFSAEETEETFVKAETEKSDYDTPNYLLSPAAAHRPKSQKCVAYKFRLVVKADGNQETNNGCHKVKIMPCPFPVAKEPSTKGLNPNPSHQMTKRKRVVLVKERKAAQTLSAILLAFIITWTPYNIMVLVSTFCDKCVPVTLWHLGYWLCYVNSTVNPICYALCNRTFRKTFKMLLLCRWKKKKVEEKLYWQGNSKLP
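System: CHO-K1 cell line with stable human muscarinic M5 receptor expression | Also added: EC20 acetylcholine as agonist stimulus | Compound: One concentration, 3 µM final (nominal) | Timing: Fluo-8 loading 80 min at 37 °C plus 30 min room temperature | Measured by: Fluo-8 calcium dye fluorescence, kinetic read | Read-out basis: % activation, ACh-normalized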
CHRM5 antagonist = human M5 muscarinic receptor antagonists, primary screen, CHO cells, Fluo-8 calcium fluorescence | Muscarinic acetylcholine receptor M5 (Homo sapiens), P08912 | CHO-hM5 cells, ACh EC80 | inhibition, % at 3 µM | 0.59% of 360,000 active | AID 624040, 2012;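 active = inhibition above a per-plate cutoff, the mean of that plate's test compounds plus 3 SD, cut at about 27% in these data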;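 also: 0% = acetylcholine EC80 with DMSO and 100% = DMSO without agonist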
M1 antag = human M1 muscarinic receptor antagonists, primary screen, CHO-K1 cells, Fluo-8 calcium fluorescence, 1536-well. Muscarinic acetylcholine receptor M1 (Homo sapiens), P11229. CHO-K1 hM1, ACh EC80 antagonist. inhibition, % at 3 µM. 1.3% of 360,000 active;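 active = percent inhibition above its own plate's cutoff, namely the mean of that plate's compound wells plus 3 SD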;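 also: peak over basal fluorescence ratio during 140 s after agonist addition; 0% = ACh EC80 plus DMSO and 100% = DMSO alone without agonist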
M5 ag = human M5 muscarinic receptor agonists, primary screen, CHO-K1 cells, Fluo-8 calcium fluorescence; CHO-K1 hM5 cells; 0% DMSO wells, 100% maximal acetylcholine response; Muscarinic acetylcholine receptor M5 (Homo sapiens), P08912; 0.19% of 360,000 active; activation, % at 3 µM;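 active = activation above the run's mean over test compounds plus 3 SD, cut at about 23% in these data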;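 also: signal is peak over basal fluorescence ratio across the kinetic read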
Starred values were filed as active, the others as inactive; x = not tested or not shown. Hits are enriched below; roughly 2% of the tested compounds scored in any of these assays.

SMILES	CHRM1 agonist	CHRM1 PAM	M5 PAM	CHRM5 antagonist	M1 antag	M5 ag
CSc1ccc(CN2CCN(C3CCCC3)C(CCO)C2)cc1 (centres undefined)	-8.6	-25.7	-0.5	0.2	60.1*	-15.2
COc1ccc(CCNc2ncnc3c2oc2ccccc23)cc1OC	2.2	-18.8	-16.1	50.3*	39.8*	6.7
Cc1onc(-c2c(Cl)cccc2Cl)c1C(=O)N1CCc2ccccc2C1	-6.3	-23.1	-21.8	11.6	40.7*	-7.6
COc1ccc(-n2ncc3c(N4CCN(Cc5ccccc5)CC4)ncnc32)cc1	-4.1	-13.6	-12.8	19.9	22.6*	2.1
CCCN(CCC)Cc1c(C(=O)N/N=C/c2ccco2)nnn1-c1nonc1N	-3.6	2.0	-7.9	27.2*	-5.4	-3.5
CCc1nc2ccc(C(=O)NCCN3CCNC3=O)cn2c1N(CCC(C)C)CCN(C)C	-5.7	4.5	-1.1	3.9	-10.5	-1.5
COc1cccc(OC)c1C(=O)Nc1ccccc1C(=O)N1CCOCC1	-4.2	7.3	-12.7	33.0*	-6.8	-5.0
O=S1(=O)CC(N2CCCC2)CN1Cc1cn(Cc2ccccc2)nn1 (centres undefined)	x	x	-6.9	4.4	x	-0.2
NC(N)=NCCCS(=O)(=O)Nc1ccc(Nc2c3ccccc3nc3cc([N+](=O)[O-])ccc23)cc1	-5.0	6.9	0.4	-2.4	-12.8	-0.3
O=C(Nc1ccc(OC(F)F)c(Cl)c1)Nc1ccc2c(c1)OCO2	1.0	-6.2	-21.7	21.1	17.2	2.5
O=S1c2ccccc2Nc2ccccc21	-5.5	27.1*	-0.2	13.8	1.3	-2.2
Cc1ccc(CN2C(=O)C(CC(C)C)Nc3ncnc(N4CCN(c5ccccn5)CC4)c32)cc1 (centres undefined)	-10.9	-28.9	-22.1	11.6	34.2*	-10.9
CC(C)C[C@H]1CN(CCCC[C@H]2CNC(=O)C(=O)N2CCC2CCCCC2)C(=O)C(=O)N1CC1CCCCC1	x	x	1.3	-0.5	x	-1.0
COC(=O)CCC(=O)N(C)CC1CCCN(CCc2cccc(C(F)(F)F)c2)C1 (centres undefined)	-10.6	-24.8	5.4	-4.4	44.1*	-1.5
CN(C)S(=O)(=O)c1cc(NC(=O)c2ccc(-n3ccnc3)c([N+](=O)[O-])c2)ccc1Cl	-8.0	-17.7	-10.9	24.0	25.5*	-3.5
N#CC1=C(SCC(=O)NC2CC2)NC(=O)C(C#N)C12CCCCC2 (centres undefined)	0.9	4.3	-1.6	0.6	-9.6	2.6
Cc1ccc(NC2=NC(c3ccccc3)n3c(nc(C)cc3=O)N2)c(C)c1 (centres undefined)	-7.2	-13.7	-5.1	5.0	19.4	-5.6
Nc1nnc(SCc2ccc(Cl)cc2)s1	-4.8	-11.1	-9.6	6.0	28.0*	-3.7
COc1ccc(C(=O)Nc2cccc([N+](=O)[O-])c2)cc1Br	-5.6	0.5	-0.3	5.7	-8.1	-2.4
CCCCN1C(=O)C(CC(=O)NC2CC2)CC(C(=O)N(CC)CC)=C1C (centres undefined)	-3.2	-0.5	-3.0	-0.7	-0.9	0.9
CCN(CC(=O)Nc1ccc(S(=O)(=O)N2CCCC2)cc1)Cc1ccccc1	-5.8	-23.0	-5.6	5.0	45.3*	-6.2
N#Cc1cccc(NC(=O)c2cc(C3CCCCN3C(=O)CCCc3ccccc3)on2)c1 (centres undefined)	0.6	6.4	-16.1	11.0	-11.4	0.3
CCOC(=O)C1CCCN(C(=O)c2ccc(-c3ccccc3Cl)o2)C1 (centres undefined)	4.7	2.2	0.1	-5.4	-8.1	-0.1
CC1(C(=O)NS(=O)(=O)c2cccs2)CCN1C(=O)CCc1ccc(Cl)cc1Cl (centres undefined)	-2.2	10.3	-5.1	12.6	-5.2	-0.9
CCc1ccccc1-n1c(SCC(=O)NC)nnc1-c1ccco1	-1.8	4.7	18.2*	-16.4	-9.0	8.6
SMILES	CHRM1 agonist	CHRM1 PAM	M5 PAM	CHRM5 antagonist	M1 antag	M5 ag
COc1ccccc1CCN1CCCC(CN(C)C(=O)c2ccco2)C1 (centres undefined)	-6.0	-17.5	-5.1	9.4	33.8	-10.1
COc1cc(/C=N/N2C(=O)CSC2=S)cc(Br)c1O	55.4*	-12.5	-21.3	10.0	37.7*	55.7*
CN(C)CCCN(C(=O)c1cc(Cl)sc1Cl)c1nc2cc3c(cc2s1)OCO3	-4.0	-23.6	-17.9	42.2*	96.1*	-8.8
O=C(NCc1ccccc1)c1cc(C2COCCN2S(=O)(=O)c2cccs2)on1 (centres undefined)	-0.3	14.2	-2.8	-0.9	-9.1	2.2
O=c1ccc2ccc(O)cc2o1	-0.4	-2.7	-4.1	4.2	0.9	0.0
CCCCn1c(N)c(N(CC)C(=O)c2cccc(F)c2)c(=O)[nH]c1=O	1.4	-0.1	-1.5	7.5	4.7	-1.5
Cc1ccccc1C(=O)N=c1ccn(-c2nc3ccccc3nc2NS(=O)(=O)c2ccccc2)cc1	-1.2	5.0	-0.1	12.0	-8.2	-5.3
O=C(c1ccccc1F)N1CCN(c2cccc(C(F)(F)F)c2)CC1	-6.3	-7.3	-3.5	17.7	5.3	-2.6
CC(=O)NCCC(=O)N(C)CC1CCN(CCc2cccc(C(F)(F)F)c2)CC1	-5.3	0.5	0.9	-3.8	-2.6	-22.2
O=C1C(=O)N(CCCc2ccccc2)c2ccccc21	18.3*	6.3	-2.4	-9.2	-13.6	25.7*
COc1ccc(S(=O)(=O)N2CCCCCC2)cc1C(=O)N(C)Cc1ccc(F)cc1	-2.3	25.1*	-4.8	3.5	-17.5	-0.6
Oc1ccc(Cl)cc1C=Nc1ccc2c3c(cccc13)CC2	22.1*	-0.8	-14.0	35.1*	16.6	52.9*
CCN1CCN(C(C(=O)NC2CCCCC2)c2cc3ccccc3o2)CC1 (centres undefined)	-5.4	-7.7	-3.6	-13.1	-8.1	-0.6
OCCC1CN(Cc2cc3c(cc2Cl)OCO3)CCN1C1CCCC1 (centres undefined)	-7.5	-18.5	-7.5	-8.8	38.3*	-17.5
CCCCCCN1CCN(C2CN(Cc3cn(Cc4cccc(C(F)(F)F)c4)nn3)S(=O)(=O)C2)CC1 (centres undefined)	x	x	-6.8	-0.6	x	-2.5
O=S(=O)(Nc1nc2ccccc2[nH]1)c1ccc2ccccc2c1	-8.2	-21.8	-15.8	38.9*	65.0*	-6.8
